Assay results published in ChEMBL document CHEMBL2331151 (Bioorg Med Chem, 2013).

Experiments:
[1] = AUC (0 to 24 hrs) in Sprague-Dawley rat at 5 mg/kg, po; type: ADME, organism-based; set-up: time < 24 hr, dose 5 mg/kg, route oral; settings: plasma
In short: (§1)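 Compound given as a suspension by oral gavage to Sprague–Dawley rats as a single dose (5 mg/kg in the single-dose comparison; doses from 0.1–100 mg/kg in the dose-dependence study).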

Liver microsomes = assay: Drug metabolism in rat liver microsomes in presence of S9 fractions; type: ADME, Microsome
In short: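 Compound incubated with the S-9 fraction of rat liver microsomes to measure in vitro clearance. Primary metabolites formed during the incubation were identified.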

[2] = Oral bioavailability in Sprague-Dawley rat at 5 mg/kg; type: ADME, organism-based; settings: in vivo
[3] = Half life in Sprague-Dawley rat at 5 mg/kg; type: ADME, organism-based; set-up: dose 5 mg/kg; settings: in vivo
[4] = Cmax in Sprague-Dawley rat at 5 mg/kg, po; type: ADME, organism-based; set-up: dose 5 mg/kg, route oral; settings: in vivo; in short: as §1
[5] = AUC (0 to 24 hrs) in Sprague-Dawley rat at 2 mg/kg, po; type: ADME, organism-based; set-up: time < 24 hr, dose 2 mg/kg, route oral; settings: plasma; in short: as §1
[6] = Cmax in Sprague-Dawley rat at 30 mg/kg, po; type: ADME, organism-based; set-up: dose 30 mg/kg, route oral; settings: in vivo; in short: as §1
[7] = Cmax in Sprague-Dawley rat at 1 mg/kg, po; type: ADME, organism-based; set-up: dose 1 mg/kg, route oral; settings: in vivo; in short: as §1
[8] = AUC (0 to 24 hrs) in Sprague-Dawley rat at 0.1 mg/kg, po; type: ADME, organism-based; set-up: time < 24 hr, dose 0.1 mg/kg, route oral; settings: plasma; in short: as §1
[9] = Cmax in Sprague-Dawley rat at 2 mg/kg, po; type: ADME, organism-based; set-up: dose 2 mg/kg, route oral; settings: in vivo; in short: as §1
[10] = AUC (0 to 24 hrs) in Sprague-Dawley rat at 30 mg/kg, po; type: ADME, organism-based; set-up: time < 24 hr, dose 30 mg/kg, route oral; settings: plasma; in short: as §1
[11] = AUC (0 to 24 hrs) in Sprague-Dawley rat at 0.3 mg/kg, po; type: ADME, organism-based; set-up: time < 24 hr, dose 0.3 mg/kg, route oral; settings: plasma; in short: as §1
[12] = Cmax in Sprague-Dawley rat at 100 mg/kg, po; type: ADME, organism-based; set-up: dose 100 mg/kg, route oral; settings: in vivo; in short: as §1
[13] = AUC (0 to 24 hrs) in Sprague-Dawley rat at 1 mg/kg, po; type: ADME, organism-based; set-up: time < 24 hr, dose 1 mg/kg, route oral; settings: plasma; in short: as §1
[14] = AUC (0 to 24 hrs) in Sprague-Dawley rat at 100 mg/kg, po; type: ADME, organism-based; set-up: time < 24 hr, dose 100 mg/kg, route oral; settings: plasma; in short: as §1
[15] = Cmax in Sprague-Dawley rat at 0.1 mg/kg, po; type: ADME, organism-based; set-up: dose 0.1 mg/kg, route oral; settings: in vivo; in short: as §1
[16] = Cmax in Sprague-Dawley rat at 0.3 mg/kg, po; type: ADME, organism-based; set-up: dose 0.3 mg/kg, route oral; settings: in vivo; in short: as §1

O=S(=O)(Nc1cc(Cl)c(Oc2cncc(Cl)c2)c(Cl)c1)c1ccc(Cl)cc1Cl
AUC(0-t) at 24 h [1]: 4.8 µM·h

CCNC(=O)c1cc(NS(=O)(=O)c2cc(C)c(Cl)cc2Cl)ccc1Oc1cncc(Cl)c1
Drug metabolism (Liver microsomes): Active | bioavailability [2]: 8% | half-life [3]: 40 min | AUC(0-t) at 24 h [1]: 1.6 µM·h

O=S(=O)(Nc1ccc(Oc2cnc3ccccc3c2)c(Cl)c1)c1ccc(Cl)cc1Cl
Cmax [4]: 11000 nM | AUC(0-t) at 24 h [1]: 105 µM·h

O=S(=O)(Nc1ccc(Oc2cnc3ccccc3c2)c(F)c1)c1ccc(Cl)cc1Cl
Cmax [4]: 4800 nM | AUC(0-t) at 24 h [1]: 82 µM·h

O=S(=O)(Nc1cc(Cl)c(Oc2cnc3ccccc3c2)c(Cl)c1)c1ccc(C(F)(F)F)cc1Cl
Cmax [4]: 8500 nM | AUC(0-t) at 24 h [1]: 112 µM·h

CC(=O)c1cc(NS(=O)(=O)c2ccc(Cl)cc2Cl)ccc1Oc1cnc2ccccc2c1
Cmax [4]: 920 nM | AUC(0-t) at 24 h [1]: 3.4 µM·h

N#Cc1cc(NS(=O)(=O)c2ccc(Cl)cc2Cl)ccc1Oc1cncc(Cl)c1
AUC(0-t) at 24 h [1]: 31 µM·h

O=S(=O)(Nc1cc(Cl)c(Oc2cnc3ccccc3c2)c(Cl)c1)c1ccc(Cl)cc1Cl [INT131]
AUC(0-t) at 24 h [5]: 8.3 µM·h | Cmax [6]: 4300 nM | Cmax [7]: 390 nM | AUC(0-t) at 24 h [8]: 1.1 µM·h | Cmax [9]: 660 nM | AUC(0-t) at 24 h [10]: 71 µM·h | Cmax [4]: 1100 nM | AUC(0-t) at 24 h [11]: 2.6 µM·h | Cmax [12]: 6100 nM | AUC(0-t) at 24 h [13]: 5.1 µM·h | AUC(0-t) at 24 h [1]: 30 µM·h | AUC(0-t) at 24 h [14]: 100 µM·h | Cmax [15]: 80 nM | Cmax [16]: 130 nM
